We go through 20 molecules from ChEMBL document CHEMBL3414458, “Discovery of novel 2,5-dioxoimidazolidine-based P2X(7) receptor antagonists as constrained analogues of KN62” (J Med Chem, 2015).

The target in one test is T1, P2X purinoceptor 7 (Homo sapiens) (UniProt Q99572).
T1 sequence (whole entry): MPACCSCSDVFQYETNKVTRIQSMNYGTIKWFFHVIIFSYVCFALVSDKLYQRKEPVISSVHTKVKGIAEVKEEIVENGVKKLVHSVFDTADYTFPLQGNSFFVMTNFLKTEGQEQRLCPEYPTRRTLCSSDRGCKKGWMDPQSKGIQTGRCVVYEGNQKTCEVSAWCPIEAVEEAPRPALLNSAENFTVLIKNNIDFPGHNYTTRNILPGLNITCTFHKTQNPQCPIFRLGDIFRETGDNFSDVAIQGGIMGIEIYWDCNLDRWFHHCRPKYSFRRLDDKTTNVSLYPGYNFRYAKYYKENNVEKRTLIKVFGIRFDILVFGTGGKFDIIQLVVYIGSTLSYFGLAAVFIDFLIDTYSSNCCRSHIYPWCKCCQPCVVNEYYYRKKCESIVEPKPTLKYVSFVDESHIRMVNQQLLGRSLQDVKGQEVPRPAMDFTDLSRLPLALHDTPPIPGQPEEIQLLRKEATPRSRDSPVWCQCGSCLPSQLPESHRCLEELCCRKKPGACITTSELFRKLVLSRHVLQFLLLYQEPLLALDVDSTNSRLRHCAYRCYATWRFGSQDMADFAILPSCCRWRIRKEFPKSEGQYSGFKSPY
The test is described as follows: Antagonist activity at P2X7 receptor in LPS/IFN-gamma-differentiated human THP1 cells assessed as inhibition of BzATP-induced IL-1beta release at 1 uM preincubated for 30 mins followed by BzATP induction measured after 30 mins by ELISA relative to control. Format: cell-based. Conditions: THP-1. A digest of the protocol:
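LPS-primed THP-1 human monocytes were stimulated with BzATP, and IL-1β release was measured by ELISA. Test compound was given at a single concentration of 1 µM, and results are expressed as percent inhibition of BzATP-induced IL-1β release.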
(An ELISA detects its analyte on a solid surface through an enzyme-linked reagent.)
For orientation: inhibition means the relative decrease from the control value, in per cent. With `CCC(=O)N1CCC(N2C(=O)NC(=O)C2Cc2ccc(OS(=O)(=O)c3cccc4cnccc34)cc2)CC1` (racemic), the inhibition was 48%.

In the case of `O=C1NC(=O)N(Cc2cccc3cnccc23)C1Cc1ccc(OS(=O)(=O)c2cccc3cnccc23)cc1` (racemic), the inhibition is 38%.

As to `COc1ccc(C(=O)N2CCC(N3C(=O)NC(=O)C3Cc3ccc(OS(=O)(=O)c4cccc5cnccc45)cc3)CC2)cc1OC` (racemic), the inhibition was 52%.

Take `O=C1NC(=O)N(C2CCN(C(=O)C34CC5CC(CC3C5)C4)CC2)C1Cc1ccc(OS(=O)(=O)c2cccc3cnccc23)cc1` (racemic): the inhibition was greater than 95%.

As to `O=C1NC(=O)N(CC2CCN(Cc3ccccc3)CC2)C1Cc1ccc(OS(=O)(=O)c2cccc3cnccc23)cc1` (racemic), the inhibition amounted to 52%.

`CC(C)(C)OC(=O)N1CCC(CN2C(=O)C(Cc3ccc(OS(=O)(=O)c4cccc5cnccc45)cc3)N(Cc3cccc4cnccc34)C2=O)CC1` (racemic): the inhibition is 50%.

Consider `O=C1NC(=O)N(C2CCN(CC34CC5CC(CC(C5)C3)C4)CC2)C1Cc1ccc(OS(=O)(=O)c2cccc3cnccc23)cc1` (racemic), for which the inhibition came out at 49%.

As for `CC(C)(C)OC(=O)N1CCC(CCN2C(=O)NC(=O)C2Cc2ccc(OS(=O)(=O)c3cccc4cnccc34)cc2)CC1` (racemic), the inhibition is 54%.

For `CC(C)(C)C(=O)N1CCC(N2C(=O)NC(=O)C2Cc2ccc(OS(=O)(=O)c3cccc4cnccc34)cc2)CC1` (racemic), the inhibition is 49%.

For `O=C1NC(=O)N(CC2CCN(C(=O)c3ccccc3)CC2)C1Cc1ccc(OS(=O)(=O)c2cccc3cnccc23)cc1` (racemic), the inhibition came out at 59%.

As for `CC(C)(C)OC(=O)N1CCC(CN2C(=O)N[C@@H](Cc3ccc(OS(=O)(=O)c4cccc5cnccc45)cc3)C2=O)CC1`, the inhibition amounted to 45%.

Take `O=C1NC(=O)N(C2CCN(C(=O)c3ccccc3)CC2)C1Cc1ccc(OS(=O)(=O)c2cccc3cnccc23)cc1` (racemic): the inhibition is 60%.

For `O=C1NC(=O)N(C2CCN(C(=O)C34CC5CC(CC(Br)(C5)C3)C4)CC2)C1Cc1ccc(OS(=O)(=O)c2cccc3cnccc23)cc1` (racemic), the inhibition is greater than 95%.

As to `CC(C)(C)OC(=O)N1CCC(CN2C(=O)N(Cc3cccc4cnccc34)C(=O)C2Cc2ccc(OS(=O)(=O)c3cccc4cnccc34)cc2)CC1` (racemic), the inhibition was found to be 44%.

Take `O=C1NC(=O)N(CCC2CCN(C(=O)c3ccccc3)CC2)C1Cc1ccc(OS(=O)(=O)c2cccc3cnccc23)cc1` (racemic): the inhibition is 33%.

As to `CC(C)(C)OC(=O)N1CCC(N2C(=O)NC(=O)C2Cc2ccc(OS(=O)(=O)c3cccc4cnccc34)cc2)CC1` (racemic), the inhibition turned out to be 59%.

Turning to `O=C1N[C@@H](Cc2ccc(OS(=O)(=O)c3cccc4cnccc34)cc2)C(=O)N1Cc1cccc2cnccc12`, the inhibition was 52%.

In the case of `O=C1C(Cc2ccc(OS(=O)(=O)c3cccc4cnccc34)cc2)N(CC2CCN(Cc3ccccc3)CC2)C(=O)N1Cc1cccc2cnccc12` (racemic), the inhibition was 42%.

For `CC(C)CC(=O)N1CCC(N2C(=O)NC(=O)C2Cc2ccc(OS(=O)(=O)c3cccc4cnccc34)cc2)CC1` (racemic), the inhibition is 45%.

Regarding `CC(C)(C)OC(=O)N1CCC(CN2C(=O)NC(=O)C2Cc2ccc(OS(=O)(=O)c3cccc4cnccc34)cc2)CC1` (racemic), the inhibition is 60%.

Another test has as its target T2, P2X purinoceptor 7 (Homo sapiens, UniProt Q99572).
T2 sequence (Q99572 whole entry): T1 sequence (whole entry)
Description: Antagonist activity at P2X7 receptor in LPS/IFN-gamma-differentiated human THP1 cells assessed as inhibition of BzATP-induced IL-1beta release preincubated for 30 mins followed by BzATP induction measured after 30 mins by ELISA. Format: cell-based, THP-1.
Conditions: not given
Summed up: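 Human THP-1 monocytes, LPS-primed, stimulated with BzATP; IL-1β release measured by ELISA. Active compounds were screened at 1 µM, and full concentration-response curves were run to obtain IC50.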
Broadly, the IC50 is the point on the concentration scale where inhibition reaches its midpoint. For the molecule `O=C1NC(=O)N(C2CCN(C(=O)C34CC5CC(CC3C5)C4)CC2)C1Cc1ccc(OS(=O)(=O)c2cccc3cnccc23)cc1` (racemic), the half-inhibitory concentration (IC50) is 0.049 µM.

For `O=C1NC(=O)N(C2CCN(C(=O)C34CC5CC(CC(Br)(C5)C3)C4)CC2)C1Cc1ccc(OS(=O)(=O)c2cccc3cnccc23)cc1` (racemic), the IC50 amounted to 0.027 µM.

The next test has as its target T2, P2X purinoceptor 7. The test is described as follows: Antagonist activity at recombinant human P2X7 receptor expressed in HEK293 cells assessed as inhibition of BzATP-induced intracellular ethidium bromide uptake after 2 hrs by fluorescence assay. Type of test: cell-based.
Conditions: not given
A digest of the protocol: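 Human HEK293 cells stably expressing recombinant human P2X7; ethidium accumulation stimulated by BzATP was measured.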
As for `CCC(=O)N1CCC(N2C(=O)NC(=O)C2Cc2ccc(OS(=O)(=O)c3cccc4cnccc34)cc2)CC1` (racemic), the IC50 worked out at 11.7 µM.

As for `O=C1NC(=O)N(Cc2cccc3cnccc23)C1Cc1ccc(OS(=O)(=O)c2cccc3cnccc23)cc1` (racemic), the IC50 was found to be 3.82 µM.

As for `COc1ccc(C(=O)N2CCC(N3C(=O)NC(=O)C3Cc3ccc(OS(=O)(=O)c4cccc5cnccc45)cc3)CC2)cc1OC` (racemic), the IC50 was 3.76 µM.

For `O=C1NC(=O)N(C2CCN(C(=O)C34CC5CC(CC3C5)C4)CC2)C1Cc1ccc(OS(=O)(=O)c2cccc3cnccc23)cc1` (racemic), the IC50 is 0.069 µM.

As to `O=C1NC(=O)N(CC2CCN(Cc3ccccc3)CC2)C1Cc1ccc(OS(=O)(=O)c2cccc3cnccc23)cc1` (racemic), the concentration for half-maximal inhibition (IC50) stood at 1.82 µM.

Regarding `CC(C)(C)OC(=O)N1CCC(CN2C(=O)C(Cc3ccc(OS(=O)(=O)c4cccc5cnccc45)cc3)N(Cc3cccc4cnccc34)C2=O)CC1` (racemic), the IC50 was 12 µM.

As for `O=C1NC(=O)N(C2CCN(CC34CC5CC(CC(C5)C3)C4)CC2)C1Cc1ccc(OS(=O)(=O)c2cccc3cnccc23)cc1` (racemic), the IC50 stood at 2.29 µM.

Turning to `CC(C)(C)OC(=O)N1CCC(CCN2C(=O)NC(=O)C2Cc2ccc(OS(=O)(=O)c3cccc4cnccc34)cc2)CC1` (racemic), the 50% inhibitory concentration (IC50) was 1.01 µM.

Turning to `CC(C)(C)C(=O)N1CCC(N2C(=O)NC(=O)C2Cc2ccc(OS(=O)(=O)c3cccc4cnccc34)cc2)CC1` (racemic), the IC50 came out at 5.65 µM.

As to `O=C1NC(=O)N(CC2CCN(C(=O)c3ccccc3)CC2)C1Cc1ccc(OS(=O)(=O)c2cccc3cnccc23)cc1` (racemic), the IC50 stood at 0.789 µM.

In the case of `CC(C)(C)OC(=O)N1CCC(CN2C(=O)N[C@@H](Cc3ccc(OS(=O)(=O)c4cccc5cnccc45)cc3)C2=O)CC1`, the IC50 turned out to be 7.72 µM.

For `O=C1NC(=O)N(C2CCN(C(=O)c3ccccc3)CC2)C1Cc1ccc(OS(=O)(=O)c2cccc3cnccc23)cc1` (racemic), the IC50 turned out to be 0.574 µM.

`O=C1NC(=O)N(C2CCN(C(=O)C34CC5CC(CC(Br)(C5)C3)C4)CC2)C1Cc1ccc(OS(=O)(=O)c2cccc3cnccc23)cc1` (racemic): the IC50 stood at 0.03 µM.

Take `CC(C)(C)OC(=O)N1CCC(CN2C(=O)N(Cc3cccc4cnccc34)C(=O)C2Cc2ccc(OS(=O)(=O)c3cccc4cnccc34)cc2)CC1` (racemic): the IC50 was found to be 1.97 µM.

As for `O=C1NC(=O)N(CCC2CCN(C(=O)c3ccccc3)CC2)C1Cc1ccc(OS(=O)(=O)c2cccc3cnccc23)cc1` (racemic), the IC50 came to 4.99 µM.

For the molecule `CC(C)(C)OC(=O)N1CCC(N2C(=O)NC(=O)C2Cc2ccc(OS(=O)(=O)c3cccc4cnccc34)cc2)CC1` (racemic), the half-maximal inhibitory concentration (IC50) is 0.355 µM.

Turning to `O=C1N[C@@H](Cc2ccc(OS(=O)(=O)c3cccc4cnccc34)cc2)C(=O)N1Cc1cccc2cnccc12`, the IC50 amounted to 12.2 µM.

Consider `O=C1C(Cc2ccc(OS(=O)(=O)c3cccc4cnccc34)cc2)N(CC2CCN(Cc3ccccc3)CC2)C(=O)N1Cc1cccc2cnccc12` (racemic), for which the 50% inhibitory concentration (IC50) stood at 8.96 µM.

On to `CC(C)CC(=O)N1CCC(N2C(=O)NC(=O)C2Cc2ccc(OS(=O)(=O)c3cccc4cnccc34)cc2)CC1` (racemic), for which the half-inhibitory concentration (IC50) amounted to 4.88 µM.

For the molecule `CC(C)(C)OC(=O)N1CCC(CN2C(=O)NC(=O)C2Cc2ccc(OS(=O)(=O)c3cccc4cnccc34)cc2)CC1` (racemic), the IC50 was 0.885 µM.
